ChEMBL document CHEMBL1157819, “Almiramides A-C: discovery and development of a new class of leishmaniasis lead compounds” (J Med Chem, 2010)
Converted amounts (≈) assume the structure as drawn. The source made the active and inactive calls. The rule behind the calls is not given here. Non-standard residues stand in square brackets, D forms with d. Residues, ends and D or L forms follow the SMILES beside them. *: point of attachment. Octanoyl(2R-Me,7,8-dehydro) = C=CCCCC[C@@H](C)C(=O)*; Oct7ynoyl(2R-Me) = C#CCCCC[C@@H](C)C(=O)*; NMeY = CN[C@@H](Cc1ccc(O)cc1)C(=O)O; NMeF = CN[C@@H](Cc1ccccc1)C(=O)O; X1 = CC(=O)CCCC[C@@H](C)C(=O)*; Oct(7)enoyl = C=CCCCCCC(=O)*; Oct(7)ynoyl = C#CCCCCCC(=O)*; NMeV = CN[C@H](C(=O)O)C(C)C; X5 = C#CCCCCC(C)CC(C)C(=O)*; Hept6ynoyl = C#CCCCCC(=O)*; X3 = CCCCCC[C@@H](C)C(=O)*; X6 = C#CCCCC[C@H](C)C(=O)*; NMeA = CN[C@@H](C)C(=O)O; X4 = C=CCCCCC(=O)*; X2 = C=CCCCC(=O)*

Experiments:
[1] = Selectivity index, ratio of IC50 for african green monkey Vero cells to IC50 for Leishmania donovani; format: toxicity, cell-based; settings: read-out: Ratio IC50
Leishmania donovani [2] = experiment: Antileishmanial activity against Leishmania donovani by DNA fluorescence assay; format: functional, organism-based
Vero = experiment: Cytotoxicity against african green monkey Vero cells by MTT assay; format: cell-based; settings: Chlorocebus sabaeus
Method in brief: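 Green monkey Vero kidney cells; cell proliferation read by MTT.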

Leishmania donovani [3] = experiment: Antileishmanial activity against Leishmania donovani at 13.4 uM by DNA fluorescence assay; format: functional, organism-based
Plasmodium falciparum = experiment: Antimalarial activity against chloroquine-resistant Plasmodium falciparum W2 at 13.5 uM after 48 hrs by fluorometric method; format: functional, organism-based
Trypanosoma cruzi [4] = experiment: Antitrypanosomal activity against Trypanosoma cruzi Tulahuen infected in mouse 3T3 cells assessed as beta-galactosidase activity at 13.5 uM after 7 days by chagas bioassay; format: functional, organism-based; settings: NIH3T3
Leishmania donovani [5] = experiment: Antileishmanial activity against Leishmania donovani at 10 ug/mL by DNA fluorescence assay; format: functional, organism-based
Method in brief: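 Leishmania donovani; parasite growth read by parasite DNA fluorescence, with amphotericin B as positive control.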

Trypanosoma cruzi [6] = experiment: Antitrypanosomal activity against Trypanosoma cruzi Tulahuen infected in mouse 3T3 cells assessed as beta-galactosidase activity after 7 days by chagas bioassay; settings: NIH3T3, 168 h

Row | Compound | selectivity ratio [1] | IC50 (Leishmania donovani [2]) | IC50 (Vero) [µM] | other results
1 | C#CCCCCC(=O)N(C)[C@H](C(=O)N(C)[C@H](C(=O)N(C)[C@H](C(=O)N(C)[C@@H](C)C(=O)N(C)[C@@H](Cc1ccccc1)C(=O)O)C(C)C)C(C)C)C(C)C (Hept6ynoyl-[NMeV][NMeV][NMeV][NMeA][NMeF]-OH) | 50.2 | 5.6 µM | 281 | 
2 | CCCCCC[C@@H](C)C(=O)N(C)[C@H](C(=O)N(C)[C@H](C(=O)N[C@H](C(=O)N(C)[C@@H](C)C(=O)N(C)[C@@H](Cc1ccccc1)C(N)=O)C(C)C)C(C)C)C(C)C [TETRAHYDROALMIRAMIDE B] (X3-[NMeV][NMeV]V[NMeA][NMeF]-NH2) |  | > 13.7 µM |  | Activity (Leishmania donovani [3]): inactive
3 | C#CCCCC[C@@H](C)C(=O)N(C)[C@H](C(=O)N(C)[C@H](C(=O)N[C@H](C(=O)N(C)[C@@H](C)C(=O)N(C)[C@@H](Cc1ccccc1)C(N)=O)C(C)C)C(C)C)C(C)C [ALMIRAMIDE B] ({Oct7ynoyl(2R-Me)}-[NMeV][NMeV]V[NMeA][NMeF]-NH2) | 21.8 | 2.4 µM | 52.3 | Activity (Plasmodium falciparum): inactive; Activity (Trypanosoma cruzi [4]): inactive
4 | CC(=O)CCCC[C@@H](C)C(=O)N(C)[C@H](C(=O)N(C)[C@H](C(=O)N[C@H](C(=O)N(C)[C@@H](C)C(=O)N(C)[C@@H](Cc1ccccc1)C(N)=O)C(C)C)C(C)C)C(C)C [ALMIRAMIDE A] (X1-[NMeV][NMeV]V[NMeA][NMeF]-NH2) |  | > 13.5 µM | 113 | Activity (Plasmodium falciparum): inactive; Activity (Trypanosoma cruzi [4]): inactive
5 | C=CCCCCC(=O)N(C)[C@H](C(=O)N(C)[C@H](C(=O)N(C)[C@H](C(=O)N(C)[C@@H](C)C(=O)N(C)[C@@H](Cc1ccccc1)C(=O)N(C)C)C(C)C)C(C)C)C(C)C (X4-[NMeV][NMeV][NMeV][NMeA][NMeF]-NMe2) | 8.8 | 2.7 µM | 13.8 | 
6 | CCCCCCCCCCCCCCCCOP(=O)([O-])OCC[N+](C)(C)C [MILTEFOSINE] |  | 0.5 µM |  | 
7 | C[C@@H]1[C@H](O)[C@@H](C)/C=C/C=C/C=C/C=C/C=C/C=C/C=C/[C@H](O[C@@H]2O[C@H](C)[C@@H](O)[C@H](N)[C@@H]2O)C[C@@H]2O[C@](O)(C[C@@H](O)C[C@@H](O)[C@H](O)CC[C@@H](O)C[C@@H](O)CC(=O)O[C@H]1C)C[C@H](O)[C@H]2C(=O)O [AMPHOTERICIN B] |  | 0.08 µg/mL |  | 
8 | C#CCCCCC(C)CC(C)C(=O)N(C)[C@@H](Cc1ccccc1)C(=O)N[C@@H](C)C(=O)N(C)[C@@H](C)C(=O)N(C)[C@@H](Cc1ccc(OC)cc1)C(N)=O (stereo not given in full) (X5-[NMeF]A[NMeA][NMeY](Me)-NH2) |  |  |  | Activity (Leishmania donovani [5]): inactive
9 | C=CCCCC(=O)N(C)[C@H](C(=O)N(C)[C@H](C(=O)N(C)[C@H](C(=O)N(C)[C@@H](C)C(=O)N(C)[C@@H](Cc1ccccc1)C(=O)N(C)C)C(C)C)C(C)C)C(C)C (X2-[NMeV][NMeV][NMeV][NMeA][NMeF]-NMe2) | 13.9 | 6.7 µM | 93.1 | 
10 | C=CCCCC[C@@H](C)C(=O)N(C)[C@H](C(=O)N(C)[C@H](C(=O)N[C@H](C(=O)N(C)[C@@H](C)C(=O)N(C)[C@@H](Cc1ccccc1)C(N)=O)C(C)C)C(C)C)C(C)C [ALMIRAMIDE C] ({Octanoyl(2R-Me,7,8-dehydro)}-[NMeV][NMeV]V[NMeA][NMeF]-NH2) | 17.4 | 1.9 µM | 33.1 | Activity (Plasmodium falciparum): inactive; Activity (Trypanosoma cruzi [4]): inactive
11 | C#CCCCC[C@H](C)C(=O)N(C)[C@H](C(=O)N(C)[C@H](C(=O)N(C)[C@H](C(=O)N(C)[C@@H](Cc1ccccc1)C(N)=O)C(C)C)C(C)C)C(C)C (X6-[NMeV][NMeV][NMeV][NMeF]-NH2) |  |  |  | Activity (Leishmania donovani [5]): inactive
12 | C#CCCCCCC(=O)N(C)[C@H](C(=O)N(C)[C@H](C(=O)N(C)[C@H](C(=O)N(C)[C@@H](C)C(=O)N(C)[C@@H](Cc1ccccc1)C(=O)O)C(C)C)C(C)C)C(C)C ({Oct(7)ynoyl}-[NMeV][NMeV][NMeV][NMeA][NMeF]-OH) |  | > 14 µM | > 68.9 | 
13 | C#CCCCC[C@H](C)C(=O)N(C)[C@@H](Cc1ccccc1)C(=O)N[C@@H](C)C(=O)N(C)[C@@H](C)C(=O)N(C)[C@@H](Cc1ccc(OC)cc1)C(N)=O (X6-[NMeF]A[NMeA][NMeY](Me)-NH2) |  |  |  | Activity (Leishmania donovani [5]): inactive
14 | C=CCCCCCC(=O)N(C)[C@H](C(=O)N(C)[C@H](C(=O)N(C)[C@H](C(=O)N(C)[C@@H](C)C(=O)N(C)[C@@H](Cc1ccccc1)C(=O)O)C(C)C)C(C)C)C(C)C ({Oct(7)enoyl}-[NMeV][NMeV][NMeV][NMeA][NMeF]-OH) | 46.9 | 4.1 µM | 192 | 
15 | C#CCCCCCC(=O)N(C)[C@H](C(=O)N(C)[C@H](C(=O)N(C)[C@H](C(=O)N(C)[C@@H](C)C(=O)N(C)[C@@H](Cc1ccccc1)C(=O)N(C)C)C(C)C)C(C)C)C(C)C ({Oct(7)ynoyl}-[NMeV][NMeV][NMeV][NMeA][NMeF]-NMe2) | 27 | 5.9 µM | 159 | 
16 | C#CCCCCCC(=O)N(C)[C@H](C(=O)N(C)[C@H](C(=O)N(C)[C@H](C(=O)N(C)[C@@H](C)C(=O)N(C)[C@@H](Cc1ccccc1)C(=O)OC)C(C)C)C(C)C)C(C)C ({Oct(7)ynoyl}-[NMeV][NMeV][NMeV][NMeA][NMeF]-OMe) |  | > 14 µM | 27 | 
17 | C#CCCCC[C@H](C)C(=O)N(C)[C@H](C(=O)N(C)[C@H](C(=O)N(C)[C@H](C(=O)N(C)[C@H](C(N)=O)C(C)C)C(C)C)C(C)C)C(C)C (X6-[NMeV][NMeV][NMeV][NMeV]-NH2) |  |  |  | Activity (Leishmania donovani [5]): inactive
18 | C#CCCCC[C@@H](C)C(=O)N(C)[C@H](C(=O)N(C)[C@H](C(=O)N(C)[C@H](C(=O)N(C)[C@@H](C)C(=O)N(C)[C@@H](Cc1ccccc1)C(=O)N(C)C)C(C)C)C(C)C)C(C)C [PERMETHYLALMIRAMIDE B] ({Oct7ynoyl(2R-Me)}-[NMeV][NMeV][NMeV][NMeA][NMeF]-NMe2) |  | 2.3 µM |  | 
19 | C=CCCCCC(=O)N(C)[C@H](C(=O)N(C)[C@H](C(=O)N(C)[C@H](C(=O)N(C)[C@@H](C)C(=O)N(C)[C@@H](Cc1ccccc1)C(=O)OC)C(C)C)C(C)C)C(C)C (X4-[NMeV][NMeV][NMeV][NMeA][NMeF]-OMe) |  | > 14 µM | 24.7 | 
20 | C=CCCCCCC(=O)N(C)[C@H](C(=O)N(C)[C@H](C(=O)N(C)[C@H](C(=O)N(C)[C@@H](C)C(=O)N(C)[C@@H](Cc1ccccc1)C(=O)OC)C(C)C)C(C)C)C(C)C ({Oct(7)enoyl}-[NMeV][NMeV][NMeV][NMeA][NMeF]-OMe) |  | > 14 µM | 18.8 | 
21 | C#CCCCCC(=O)N(C)[C@H](C(=O)N(C)[C@H](C(=O)N(C)[C@H](C(=O)N(C)[C@@H](C)C(=O)N(C)[C@@H](Cc1ccccc1)C(=O)OC)C(C)C)C(C)C)C(C)C (Hept6ynoyl-[NMeV][NMeV][NMeV][NMeA][NMeF]-OMe) |  | > 14 µM | 41.4 | 
22 | C#CCCCC[C@@H](C)C(=O)N(C)[C@H](C(=O)N(C)[C@H](C(=O)N(C)[C@H](C(=O)N(C)[C@@H](C)C(=O)N(C)[C@@H](Cc1ccccc1)C(N)=O)C(C)C)C(C)C)C(C)C [MONOMETHYLALMIRAMIDE B] ({Oct7ynoyl(2R-Me)}-[NMeV][NMeV][NMeV][NMeA][NMeF]-NH2) |  | 1.6 µM |  | 
23 | C=CCCCCC(=O)N(C)[C@H](C(=O)N(C)[C@H](C(=O)N(C)[C@H](C(=O)N(C)[C@@H](C)C(=O)N(C)[C@@H](Cc1ccccc1)C(=O)O)C(C)C)C(C)C)C(C)C (X4-[NMeV][NMeV][NMeV][NMeA][NMeF]-OH) |  | > 14 µM | > 70 | 
24 | CC1CS(=O)(=O)CCN1/N=C/c1ccc([N+](=O)[O-])o1 (stereo not given) [NIFURTIMOX] |  |  |  | IC50 (Trypanosoma cruzi [6]): 3 µg/mL (≈ 10.4 µM)
25 | C#CCCCCC(=O)N(C)[C@H](C(=O)N(C)[C@H](C(=O)N(C)[C@H](C(=O)N(C)[C@@H](C)C(=O)N(C)[C@@H](Cc1ccccc1)C(=O)N(C)C)C(C)C)C(C)C)C(C)C (Hept6ynoyl-[NMeV][NMeV][NMeV][NMeA][NMeF]-NMe2) | 50.2 | 3.1 µM | 156 | 
